Marks after values point to notes of the source that are not given here.
Experiments:
total P450 = test: Total P450 concentration in liver microsomes of the 4-week dog toxicity study; assay type: in vivo, Beagle dog; details: 4 weeks
How it was run: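 Microsomes were made from pooled liver (1.5–2 g per dose group) of 4-week toxicity studies, including vehicle controls. Tissue homogenised in ice-cold 50 mmol/L Tris-HCl pH 7.4 with 250 mmol/L sucrose, spun at 9000 g then 100 000 g (4°C), and the pellet washed in 100 mmol/L pyrophosphate pH 7.25 with 1 mmol/L EDTA. Total P450 by carbon monoxide spectrophotometric assay.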

Cyp2c13 = test: Taqman mRNA upregulation in rat liver; assay type: in vivo, Sprague-Dawley rat; details: male-specific
CYP3A4 = details: clinical trials, man, 10 mg; cited from earlier work
[1] = man, therapeutic dose of 10 mg; clinical trials ref 19; cited from earlier work
Cyp3a1 = test: Taqman mRNA upregulation in rat liver, 4-week toxicity study; assay type: in vivo, Sprague-Dawley rat
How it was run: (§1)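 Livers came from satellite-group rats of both sexes (n = 5–6) in the 4-week study, dosed once daily at 0, 50, 150, 450 or 1500 mg/kg in modified gelatine. Transcripts quantified by comparative Ct, normalised to 18S and to vehicle-treated controls; fold change = 2−ΔΔCT.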

CYP2C9 = test: Induction of P450 mRNA in human hepatocytes; assay type: cell-based; details: up to 10 µmol/L
How it was run: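 Three human hepatocyte batches were cultured as monolayers and treated for 48–89 h with test compound, diluted 1000-fold from DMSO stock, or vehicle. Medium with fresh drug renewed every 24 h; rifampicin and omeprazole served as positive controls. CYP mRNA then measured.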

Cyp3a12 = test: Taqman mRNA upregulation in dog liver, 4-week toxicity study; assay type: in vivo, Beagle dog; details: 4 weeks; for increase in Cyp3a12 mRNA expression: 500 mg/kg
How it was run: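 Liver samples (n = 2–3) came from main-group Beagles of the 4-week study, dosed daily at 0, 5, 50 or 500 mg/kg in modified gelatine. Cyp3a12 transcript normalised to 18S and to vehicle-treated dogs (ΔΔCT); fold = 2−ΔΔCT.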

[2] = biological target: T1, human pregnane X receptor (Homo sapiens, UniProt O75469); test: PXR reporter-gene assay in green monkey kidney CV-1 cells; assay type: cell-based
T1 sequence (O75469 1-434): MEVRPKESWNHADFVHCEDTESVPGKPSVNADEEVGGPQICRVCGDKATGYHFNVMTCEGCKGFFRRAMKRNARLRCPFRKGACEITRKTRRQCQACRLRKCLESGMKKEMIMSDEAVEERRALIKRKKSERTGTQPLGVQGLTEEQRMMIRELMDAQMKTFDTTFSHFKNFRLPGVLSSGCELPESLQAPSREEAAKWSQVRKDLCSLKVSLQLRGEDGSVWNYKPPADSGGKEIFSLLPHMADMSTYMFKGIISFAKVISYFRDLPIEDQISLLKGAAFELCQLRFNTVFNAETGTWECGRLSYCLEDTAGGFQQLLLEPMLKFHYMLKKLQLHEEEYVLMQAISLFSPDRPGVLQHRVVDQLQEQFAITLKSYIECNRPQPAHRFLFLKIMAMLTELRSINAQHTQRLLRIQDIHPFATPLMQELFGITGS
How it was run: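 CV-1 cells were grown 3 days in DMEM/F12 with charcoal-treated FBS, then seeded at 25 000/well and lipofected with hPXR expression vector (0.1 ng), CYP3A4-luciferase reporter (20 ng) and β-galactosidase vector (60 ng). After 24 h, cells were treated 24 h in triplicate with 0.03–30 µmol/L test compound or rifampicin in delipidated charcoal-treated FBS medium. Luciferase normalised to β-galactosidase, expressed as fold over DMSO.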

[3] = Single-dose oral pharmacokinetics in dog; assay type: in vivo; details: male, Beagle, plasma
Cyp2c12 = test: Taqman mRNA upregulation in rat liver; assay type: in vivo, Sprague-Dawley rat; details: either sex
[4] = Toxicokinetics of the 4-week toxicity study in dog; assay type: in vivo, Beagle dog; details: for AUC0‐24 h (day 8/28): day 28
Cyp2c11 = test: Taqman mRNA upregulation in rat liver, 4-week toxicity study; assay type: in vivo, Sprague-Dawley rat; details: male rats; for Upregulation of Cyp2c11 mRNA: 4-week study, relative to vehicle control
How it was run: as §1

[5] = Single-dose intravenous pharmacokinetics in rat; assay type: in vivo, Sprague-Dawley rat; details: for AUC / Vd / clearance / half-life: Sprague-Dawley, plasma, iv

For `CCCNS(=O)(=O)Nc1ncnc(OCCOc2ncc(Br)cn2)c1-c1ccc(Br)cc1` [macitentan], which “P450 (total, liver microsomes)” value (total P450; female dogs, macitentan 5 mg/kg daily) is on record?
Its value is 0.63 nmol/mg.

And the “P450 (total, liver microsomes)” value (total P450; female dogs, macitentan 50 mg/kg daily)?
Its value is 0.87 nmol/mg.

What about the “P450 (total, liver microsomes)” value (total P450; female dogs, macitentan 500 mg/kg daily) of the same compound?
Its value is 0.84 nmol/mg.

What about the “P450 (total, liver microsomes)” value (total P450; male dogs, macitentan 5 mg/kg daily) of the same compound?
Its value is 0.50 nmol/mg.

And the “P450 (total, liver microsomes)” value (total P450; male dogs, macitentan 50 mg/kg daily)?
The value was 0.73 nmol/mg.

What about the “P450 (total, liver microsomes)” value (total P450; male dogs, macitentan 500 mg/kg daily) of the same compound?
Its value is 1.00 nmol/mg.

And the “Induction of Cyp2c13 mRNA” value (Cyp2c13)?
The value was “No induction”.

What about the “effect on the pharmacokinetics of the sensitive CYP3A4 substrate sildenafil” value (CYP3A4) of the same compound?
The value was “neither changed the pharmacokinetics”.

And the “plasma exposure (AUC0‐24h)” value [1]?
Its value is 5400 ng·h/mL.

And the “Upregulation of Cyp3a1 mRNA” value (Cyp3a1; female rats, 50 mg/kg daily, 4-week study, relative to vehicle control)?
Its value is 12.1 ± 4.4.

What about the “Upregulation of Cyp3a1 mRNA” value (Cyp3a1; female rats, 150 mg/kg daily, 4-week study, relative to vehicle control) of the same compound?
The value was 38.3 ± 10.7.

What about the “Upregulation of Cyp3a1 mRNA” value (Cyp3a1; female rats, 450 mg/kg daily, 4-week study, relative to vehicle control) of the same compound?
Its value is 55.3 ± 13.1.

What about the “Upregulation of Cyp3a1 mRNA” value (Cyp3a1; female rats, 1500 mg/kg daily, 4-week study, relative to vehicle control) of the same compound?
Its value is 106 ± 34.

And the “Upregulation of Cyp3a1 mRNA” value (Cyp3a1; female rats, 1500 mg/kg, 4 weeks, vs control)?
Its value is 106 fold.

And the “Upregulation of Cyp3a1 mRNA” value (Cyp3a1; male rats, 50 mg/kg daily, 4-week study, relative to vehicle control = 1.00)?
The value was 2.17 ± 0.37.

What about the “Upregulation of Cyp3a1 mRNA” value (Cyp3a1; male rats, 150 mg/kg daily, 4-week study, relative to vehicle control) of the same compound?
Its value is 3.51 ± 1.36.

And the “Upregulation of Cyp3a1 mRNA” value (Cyp3a1; male rats, 450 mg/kg daily, 4-week study, relative to vehicle control)?
Its value is 4.87 ± 0.51.

What about the “Upregulation of Cyp3a1 mRNA” value (Cyp3a1; male rats, 1500 mg/kg daily, 4-week study, relative to vehicle control) of the same compound?
The value was 9.96 ± 4.18.

What about the “increase of Cyp3a1 mRNA vs control” value (Cyp3a1; male rats, 1500 mg/kg, 4 weeks) of the same compound?
The value was “about 10 fold”.

What about the “change in CYP2C9 mRNA expression” value (CYP2C9) of the same compound?
Its value is “No change”.

And the “Upregulation of Cyp3a12 mRNA” value (Cyp3a12; female dogs, 5 mg/kg daily, relative to vehicle control)?
Its value is 2.84 ± 0.44.

What about the “Upregulation of Cyp3a12 mRNA” value (Cyp3a12; female dogs, 50 mg/kg daily, relative to vehicle control) of the same compound?
Its value is 4.34 ± 0.61.

And the “Upregulation of Cyp3a12 mRNA” value (Cyp3a12; female dogs, 500 mg/kg daily, relative to vehicle control, n = 2 only)?
The value was 12.7 ^a.

What about the “increase in Cyp3a12 mRNA expression” value (Cyp3a12; female dogs) of the same compound?
Its value is 12.7 fold.

And the “Upregulation of Cyp3a12 mRNA” value (Cyp3a12; male dogs, 5 mg/kg daily, relative to vehicle control = 1.00)?
Its value is 1.63 ± 0.72.

What about the “Upregulation of Cyp3a12 mRNA” value (Cyp3a12; male dogs, 50 mg/kg daily, relative to vehicle control) of the same compound?
Its value is 6.45 ± 1.71.

And the “Upregulation of Cyp3a12 mRNA” value (Cyp3a12; male dogs, 500 mg/kg daily, relative to vehicle control)?
Its value is 18.6 ^b.

What about the “increase in Cyp3a12 mRNA expression” value (Cyp3a12; male dogs) of the same compound?
The value was 18.6 fold.

And the EC50 [2]?
The EC50 was 1200 nM.

What about the AUC ([3]; 1 mg/kg) of the same compound?
Its AUC is 2370 ng·h/mL.

What about the Cmax ([3]; 1 mg/kg) of the same compound?
Its Cmax is 410 ng/mL.

What about the Tmax ([3]; 1 mg/kg) of the same compound?
Its Tmax is 2 h.

And the AUC ([3]; 10 mg/kg)?
The AUC was 27500 ng·h/mL.

And the bioavailability ([3]; 10 mg/kg)?
Its bioavailability is 86%.

And the “Induction of Cyp2c12 mRNA” value (Cyp2c12)?
The value was “No induction”.

And the “increase in AUC0‐24h from 50 to 500 mg/kg” value ([4]; 4-week toxicity study)?
The value was 5.1 fold.

What about the AUC ([4]; beagle, plasma, oral, 5 mg/kg) of the same compound?
Its AUC is 17500 ng·h/mL.

And the “AUC0‐24 h (day 1)” value ([4]; females, 5 mg/kg daily oral)?
The value was 11.6 μg/mL"h.

And the “AUC0‐24 h (day 8/28)” value ([4]; females, 5 mg/kg daily oral)?
The value was 10.5 μg/mL"h.

And the “AUC0‐24 h (day 1)” value ([4]; females, 50 mg/kg daily oral)?
The value was 94.8 μg/mL"h.

What about the “AUC0‐24 h (day 8/28)” value ([4]; females, 50 mg/kg daily oral) of the same compound?
The value was 46.5 μg/mL"h.

And the “AUC0‐24 h (day 1)” value ([4]; females, 500 mg/kg daily oral)?
Its value is 504 μg/mL"h.

What about the “AUC0‐24 h (day 8/28)” value ([4]; females, 500 mg/kg daily oral) of the same compound?
Its value is 84.4 μg/mL"h.

And the “AUC0‐24 h (day 1)” value ([4]; males, 5 mg/kg daily oral)?
The value was 17.5 μg/mL"h.

What about the “AUC0‐24 h (day 8/28)” value ([4]; males, 5 mg/kg daily oral) of the same compound?
Its value is 14.7 μg/mL"h.

What about the “AUC0‐24 h (day 1)” value ([4]; males, 50 mg/kg daily oral) of the same compound?
The value was 134 μg/mL"h.

What about the “AUC0‐24 h (day 8/28)” value ([4]; males, 50 mg/kg daily oral) of the same compound?
Its value is 39.1 μg/mL"h.

And the “AUC0‐24 h (day 1)” value ([4]; males, 500 mg/kg daily oral)?
The value was 692 μg/mL"h.

And the “AUC0‐24 h (day 8/28)” value ([4]; males, 500 mg/kg daily oral)?
The value was 44.9 μg/mL"h.

What about the “increase of Cyp2c11 mRNA levels vs control” value (Cyp2c11; 450 mg/kg and 1500 mg/kg, 4 weeks) of the same compound?
The value was “about 50%”.

And the “Upregulation of Cyp2c11 mRNA” value (Cyp2c11; 450 mg/kg daily)?
The value was 1.48 ± 0.48.

And the “Upregulation of Cyp2c11 mRNA” value (Cyp2c11; 1500 mg/kg daily)?
The value was 1.43 ± 0.55.

And the “T 1/2” value ([5]; F, 0.3 mg/kg single iv, geometric mean (range))?
Its value is 8.9 (6.6‐12) h.

What about the AUC ([5]; female, 0.3 mg/kg) of the same compound?
The AUC was 2990 ng·h/mL.

And the Vd ([5]; female, 0.3 mg/kg)?
The Vd was 1.4 L/kg.

And the clearance ([5]; female, 0.3 mg/kg)?
Its clearance is 2 mL/min/kg.

What about the half-life ([5]; female, 0.3 mg/kg) of the same compound?
Its half-life is 8.9 h.

And the AUC ([5]; male, 0.1 mg/kg)?
Its AUC is 270 ng·h/mL.

And the Vd ([5]; male, 0.1 mg/kg)?
The Vd was 1.6 L/kg.

And the clearance ([5]; male, 0.1 mg/kg)?
The clearance was 6.5 mL/min/kg.

And the half-life ([5]; male, 0.1 mg/kg)?
The half-life was 3.8 h.

What about the AUC ([5]; male, 0.3 mg/kg) of the same compound?
The AUC was 610 ng·h/mL.

What about the Vd ([5]; male, 0.3 mg/kg) of the same compound?
Its Vd is 1.2 L/kg.

And the clearance ([5]; male, 0.3 mg/kg)?
The clearance was 8.2 mL/min/kg.

And the half-life ([5]; male, 0.3 mg/kg)?
The half-life was 1.9 h.

And the “CL in female rats as percent of the value in male animals” value ([5]; single iv)?
The value was 25%.
